# Shown are actives, neighbours in structure and some others; about 27% of the full set was active somewhere.
# Rev-RRE block = disrupts HIV-1 Rev binding to RRE RNA; Rev peptide-RRE RNA binding, FRET; inhibition, % at 8 µM; 97,000 compounds, 0.79% hits;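 active means inhibition above the screen-wide mean plus 3 SD, cut at about 35% in these data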;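 further: 0% = median DMSO wells and 100% = median Neomycin B control wells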
# Target sequence (P05866 whole entry, looked up): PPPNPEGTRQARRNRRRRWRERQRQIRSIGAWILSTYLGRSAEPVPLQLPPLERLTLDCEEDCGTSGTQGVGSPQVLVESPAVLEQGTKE
#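 Assay system: Rev peptide and RRE RNA, both fluorescently labelled; times: 5 min preincubation and 15 min binding, 25 °C; detection: FRET, ex 480 nm, em 540 and 671 nm; read-out basis: % inhibition from 671/540 nm acceptor-to-donor ratio, scaled between controls; benchmarks: DMSO low control, neomycin B high control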
# CYP2C19 inhib = human CYP2C19 inhibition | P33261 | CYP2C19 Supersomes, luciferin-H EGE luminescence, 30 min | inhibition, % at 5 µM | 96,000 compounds, 21% hits | AID 778;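 active means CYP2C19 inhibition above a set limit at 5 µM in the primary screen, cut at about 50% in these data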;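 further: plate controls were negative control wells for no effect and 2.5 mM tranylcypromine positive control for full effect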
# CYP2C9 activ = CYP2C9 (human) activation; P11712; recombinant CYP2C9, luciferin-H conversion, luminescence; stronger effect = higher value; factor 1 = untreated enzyme, 0 = blocked; activation factor at 5 µM; 96,000 compounds, 1.4% hits; AID 1024;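 active means activation factor of 2 or more for CYP2C9 at a 5 µM dose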;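 further: 0 = sulfaphenazole-blocked wells and 1 = vehicle-only wells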
# Target sequence (P11712 whole entry, looked up): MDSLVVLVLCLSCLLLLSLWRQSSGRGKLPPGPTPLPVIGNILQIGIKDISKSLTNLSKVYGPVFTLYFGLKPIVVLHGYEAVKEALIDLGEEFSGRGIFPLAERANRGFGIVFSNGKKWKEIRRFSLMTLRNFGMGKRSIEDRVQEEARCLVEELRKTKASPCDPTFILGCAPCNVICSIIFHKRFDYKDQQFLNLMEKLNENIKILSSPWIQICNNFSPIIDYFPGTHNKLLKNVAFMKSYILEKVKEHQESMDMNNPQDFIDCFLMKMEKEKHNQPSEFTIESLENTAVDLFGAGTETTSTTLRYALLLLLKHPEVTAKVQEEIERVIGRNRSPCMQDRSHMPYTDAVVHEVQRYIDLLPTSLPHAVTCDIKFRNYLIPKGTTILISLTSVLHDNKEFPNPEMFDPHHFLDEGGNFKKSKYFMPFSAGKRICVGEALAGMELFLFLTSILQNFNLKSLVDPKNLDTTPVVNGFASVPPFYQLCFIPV
# CYP2C19 activ = increases human CYP2C19 enzyme activity | activation factor at 5 µM | 96,000 tested, under 10 active | P33261 | AID 1025 | recombinant CYP2C19, luciferin-H EGE luminescence; stronger effect = higher value; 0 = fully inhibited enzyme, 1 = untreated enzyme;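 active means activation factor of at least 2 at 5 µM in the primary screen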;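 further: 0 = wells with 2.5 mM tranylcypromine and 1 = vehicle-only wells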
# Cav32 inh = inhibitors of human Cav3.2 T-type calcium channel. Cav3.2-expressing cells, Fluo-4 calcium fluorescence FDSS; stronger effect = lower value. B-score at 10 µM. 100,000 compounds, 4% hits;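 active means single-dose well whose peak fluorescence ratio is a statistical outlier from its plate by either plate-standardised score or position-corrected B-score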
# CYP2C9 inhib = human CYP2C9 inhibition; P11712; CYP2C9 Supersomes, luciferin-H conversion, luminescence; inhibition, % at 5 µM; 96,000 compounds, 20% hits;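 active means blocking of liver enzyme CYP2C9 beyond about 50% at 5 µM, limit read from the data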
# The depositor's hits bear a star; . = not tested or not shown.
SMILES,Rev-RRE block,CYP2C19 inhib,CYP2C9 activ,CYP2C19 activ,Cav32 inh,CYP2C9 inhib
CCOc1ccccc1Oc1coc2cc(OC(=O)c3ccco3)ccc2c1=O,6.7,11.3,0.5,0.9,-1.24,45.4
CCOC(=O)Cc1c[nH]c2ccccc12,7.8,14.9,0.9,0.9,0.835,8.9
COc1ccc(-c2oc(NC(=O)CCl)c(C#N)c2-c2ccc(OC)cc2)cc1,4.5,54.3*,0,0.5,0.693,96.2*
C=CCn1c(-c2ccoc2)n[nH]c1=S,14.8,4.6,1.1,1,.,-10.4
CCOC(=O)c1cc(C#N)c(Oc2ccccc2)nc1-c1ccccc1,12.8,21.8,0.7,0.8,-1.49,33.1
CC(C)CCNC(=O)[C@H](CSCc1ccccc1)N1Cc2ccccc2C1=O,.,.,.,.,-3.79*,.
COc1cccc(OCCn2c(C)c(/C=N/n3cnnc3)c3ccccc32)c1,-6.8,56.0*,0.6,0.4,0.0134,36.4
COC(=O)Cn1c(=NC(=O)CSCC(=O)NC2CCCCC2)sc2cc(OC)ccc21,11.8,26.2,0.9,0.7,1.12,9.2
Cc1nn(-c2ccccc2)c(C)c1/C=N\NS(=O)(=O)c1ccc(Cl)cc1,-0.9,98.0*,0,0,-3.51,99.1*
COc1ccc(Cl)cc1N(C)C(=O)CCc1nc(-c2ccc(C)cc2)no1,8.3,91.5*,0.1,0.1,-5.72*,93.8*
Cc1c(C(=O)NCCc2ccccc2)oc2ccc(S(=O)(=O)N3CCC4(CC3)OCCO4)cc12,2.1,62.6*,0.1,0.4,-3.08,86.7*
CC(C)(C)NC(=O)C(c1ccccn1)N(C(=O)c1ccc2c(c1)OCCO2)C1CCCC1 (stereo not given),-2.4,11.3,0.7,0.9,-0.575,26.8
CCCC12CN3CC(CCC)(CN(C1)C3C(O)C(O)C(O)CO)C2=O (stereo not given),5.0,3.4,1,1,-0.0333,3.8
O=C1/C(=C\c2ccc3ccccc3c2)CCCc2ccccc21,11.5,.,.,.,0.201,.
CCCC(=O)Nc1nc(C)c(-c2csc(Nc3ccc(Cl)cc3)n2)s1,0.8,53.5*,0.7,0.5,-0.423,31.0
COc1ccc(/C(C)=N/NC(=O)c2nc(C)cc(C)n2)cc1,1.2,-23.9,2.3*,1.2,0.844,-134.8
N#Cc1c(N2C(=O)C3C4C=CC(C4)C3C2=O)sc2c1CCC2 (stereo not given),6.1,63.8*,0.7,0.4,0.0316,29.7
CCOC(=O)c1c(NC(=O)c2nn(CC)cc2Br)sc(C)c1C,-2.7,19.6,0.2,0.8,-0.256,76.1*
Cc1cccc(N2CCN(C(=O)c3cc4c(=O)n(C)c5ccccc5c4n3C)CC2C)c1 (stereo not given),8.8,99.0*,0.1,0,-4.41*,94.3*
Cc1ccc(-c2cc(-c3ccccc3Cl)c(C#N)c(N)n2)o1,17.1,91.9*,0.2,0.1,-0.459,81.6*
CCS(=O)(=O)N1CCN(c2ccccn2)CC1,3.3,23.7,0.8,0.8,.,20.2
COc1cc(NC(=O)CCn2c(=O)[nH]c3ccsc3c2=O)cc(OC)c1,-1.5,.,.,.,1.08,.
O=C(CS(=O)(=O)Cc1ccccc1)N1CCN(c2cccc(C(F)(F)F)c2)CC1,9.2,56.7*,0.9,0.4,-4.32*,12.2
CCCCn1c(=O)[nH]c(=O)c2c1nc(COc1ccc(C#N)cc1)n2CCC,7.2,25.4,0.1,0.7,0.333,90.0*
CCc1c(C(C)S(=O)(=O)c2ccc(C)cc2)[nH]c(=O)n1-c1ccc(C)cc1 (stereo not given),1.4,58.8*,0.8,0.4,0.433,18.8
SMILES,Rev-RRE block,CYP2C19 inhib,CYP2C9 activ,CYP2C19 activ,Cav32 inh,CYP2C9 inhib
O=C(c1cc(S(=O)(=O)N2CCCCC2)ccc1F)N1CCCCC1,-0.8,12.9,0.8,0.9,1.85,16.6
CCOC(=O)Cc1nnc(NC(=O)CSc2nnc3c4ccccc4n(C(C)C)c3n2)s1,.,77.6*,0,0.2,.,98.1*
CN(CCOC(=O)c1cccc(Br)c1)C(C)(C)C,8.9,24.7,0.4,0.8,.,60.3*
C=CCSc1ncccc1C(=O)O,0.6,6.8,0.9,0.9,0.471,9.8
COc1ccc(-n2nc(N)c3c(=O)oc(N(C)C)nc32)cc1,1.1,40.5,0.8,0.6,0.0934,21.1
CCn1c(COc2ccccc2)nnc1SCC(=O)CC(=O)Nc1ccccc1OC,2.7,28.9,2.1*,0.7,-0.184,-105.2
CC(NC(=S)NCCc1ccccc1)C(c1cccs1)N1CCN(C)CC1 (stereo not given),.,.,.,.,0.806,.
Cc1ccc(S(=O)(=O)N2CCCC(NC(=O)N3CCN(c4ccccc4)CC3)C2)cc1 (stereo not given),2.8,74.2*,0.7,0.3,-4.43*,32.5
CCC(=O)N/C(=N\OCc1ccc(F)cc1)c1nonc1NC(=O)CC,0.1,65.0*,0.9,0.3,0.487,11.5
Cn1c(=O)c2[nH]c(N3CCOCC3)nc2n(-c2ccccc2)c1=O,5.8,2.2,1,1,0.215,-0.3
Clc1ccc(-c2nnsc2SCc2ccccc2)cc1,6.8,-12.6,0.7,1.1,-0.134,25.5
COc1cccc2cc(C(=O)NCc3ccccn3)c(=O)oc12,7.7,.,.,.,0.343,.
O=C(OCc1ccc2c(c1)OCO2)c1ccc(S(=O)(=O)N2CCCCC2)cc1,16.3,9.8,0.8,0.9,-0.0128,20.1
COc1ccccc1NC(=O)c1ccc(NS(C)(=O)=O)cc1,4.6,8.4,3.3*,0.9,-0.116,-232.7
Cc1cc(/N=C/C=C2\N(C)c3ccccc3C2(C)C)n(CCC#N)n1,0.0,55.2*,0.6,0.4,0.0706,40.7
CC(=O)c1cccc(NC(=O)c2cc3nc(C)cc(C)n3n2)c1,3.0,-2.9,1,1,0.371,-0.6
O=C1CC(N2CCC(c3nc4ccccc4s3)CC2)C(=O)N1 (stereo not given),5.6,-13.7,1.2,1.1,-0.172,-15.7
Cc1csc(NC(=O)c2ccc(S(=O)(=O)N(C)c3ccccc3)cc2)n1,1.7,14.0,0.6,0.9,.,43.5
Cc1ccc(S(=O)(=O)NC2(C(F)(F)F)C(=O)Nc3c2c(=O)n(C)c(=O)n3C)cc1 (stereo not given),10.3,6.5,0.9,0.9,0.511,7.9
CC(C)(C)N=C1SCC(C)(/C=N/O)S1 (stereo not given),1.1,4.0,1.1,1,-0.00675,-10.0
O=C(C1=C[C@H](c2csc3ccccc23)C[C@H](OCc2ccc(CO)cc2)O1)N1CCOCC1,.,.,.,.,-0.648,.
Cc1cc(C)c2nc(SC(C)C#N)cc(C)c2c1 (stereo not given),20.1,-3.7,1.2,1,0.743,-19.3
NC(=O)C1=C[C@H](c2csc3ccccc23)C[C@H](OCCCCO)O1,.,.,.,.,0.353,.
COC(=O)[C@H](CCSC)NC(=O)N1CCC(C)CC1,4.0,97.0*,0,0,0.107,96.1*

# Source: PubChem
